Source: ChEMBL document CHEMBL2406980, “Non hemolytic short peptidomimetics as a new class of potent and broad-spectrum antimicrobial agents” (Bioorg Med Chem Lett, 2013)
Converted amounts (≈) assume the structure as drawn. The source made the active and inactive calls. The rule behind the calls is not given here. Where a SMILES comes first, the peptide text is derived from it.

How the values were obtained:
Escherichia coli [1] = assay: Antibacterial activity against Escherichia coli KCTC 1682 assessed as growth inhibition after 18 to 20 hrs by broth microdilution method; format: functional
Outline: (§1)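 MIC by broth microdilution against a four-strain panel: E. coli and P. aeruginosa (Gram-negative), S. epidermidis and S. aureus (Gram-positive). Values are given in mass and molar units. Where no activity occurs at the top concentration, twice that maximum is used in the geometric-mean MIC calculation.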

Staphylococcus aureus [2] = assay: Antibacterial activity against Staphylococcus aureus KCTC 1621 assessed as growth inhibition after 18 to 20 hrs by broth microdilution method; format: functional; outline: as §1
Staphylococcus aureus [3] = assay: Antibacterial activity against methicillin-resistant Staphylococcus aureus CCARM 3095 assessed as growth inhibition after 18 to 20 hrs by broth microdilution method; format: functional
Staphylococcus aureus [4] = assay: Antibacterial activity against Staphylococcus aureus KCTC 1621 assessed as growth inhibition at 50 ug/ml preincubated with trypsin for 1 hr followed by 18 to 20 hrs incubation in bacterial culture by broth microdilution method; format: functional, organism-based
Outline: (§2)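 Peptides are pretreated with trypsin, then residual antibacterial activity is measured by broth microdilution. Remaining intact peptide at each degradation time is followed separately by analytical RP-HPLC after trypsin treatment.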

Escherichia coli [5] = assay: Antibacterial activity against Escherichia coli KCTC 1682 assessed as obvious disruption of cellular structure at 10 X MIC after 1 hr by transmission electron microscopic analysis; format: functional, organism-based
Outline: (§3)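 Peptide-treated E. coli and S. aureus are negatively stained and examined by transmission electron microscopy for cell rupture and release of internal material. Comparisons are made with untreated cells, with LL-37 as a positive lysis control.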

Staphylococcus aureus [6] = assay: Antibacterial activity against Staphylococcus aureus KCTC 1621 assessed as obvious disruption of cellular structure at 10 X MIC after 1 hr by transmission electron microscopic analysis; format: functional, organism-based; outline: as §3
Staphylococcus aureus [7] = assay: Antibacterial activity against methicillin-resistant Staphylococcus aureus CCARM 3090 assessed as growth inhibition after 18 to 20 hrs by broth microdilution method; format: functional
[8] = system: Staphylococcus epidermidis; assay: Antibacterial activity against Staphylococcus epidermidis KCTC 1917 assessed as growth inhibition after 18 to 20 hrs by broth microdilution method; format: functional; outline: as §1
Staphylococcus aureus [9] = assay: Antibacterial activity against methicillin-resistant Staphylococcus aureus CCARM 3089 assessed as growth inhibition after 18 to 20 hrs by broth microdilution method; format: functional
Pseudomonas aeruginosa = assay: Antibacterial activity against Pseudomonas aeruginosa KCTC 1637 assessed as growth inhibition after 18 to 20 hrs by broth microdilution method; format: functional; outline: as §1
Escherichia coli [10] = assay: Antibacterial activity against Escherichia coli KCTC 1682 assessed as growth inhibition at 50 ug/ml preincubated with trypsin for 1 hr followed by 18 to 20 hrs incubation in bacterial culture by broth microdilution method; format: functional, organism-based; outline: as §2
[11] = Hemolytic activity in human RBC after 1 hr; format: ADME, cell-based; conditions: erythrocyte
Outline: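 Human erythrocytes are exposed to peptide, and HC10 is taken as the peptide concentration producing 10% hemolysis. If no hemolysis is detected at the top concentration tested, twice that maximum is used for the therapeutic index.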

Molecule | MIC (Escherichia coli [1]) [µM] | MIC (Staphylococcus aureus [2]) [µM] | MIC (Staphylococcus aureus [3]) [µM] | growth inhibition (GI) (Staphylococcus aureus [4]) | Activity (Escherichia coli [5]) | Activity (Staphylococcus aureus [6]) | MIC (Staphylococcus aureus [7]) [µM] | MIC [8] [µM] | MIC (Staphylococcus aureus [9]) [µM] | MIC (Pseudomonas aeruginosa) [µM] | growth inhibition (GI) (Escherichia coli [10]) | HC10 [11] [µM]
N=C(N)NCCC[C@H](NC(=O)[C@H](CCCNC(=N)N)NC(=O)[C@@H](N)Cc1c[n+](CCCC2CCCCC2)cn1CCCC1CCCCC1)C(N)=O | 5.6 | 2.8 | 5.6 | Active | Active | Active | 5.6 | 2.8 | 5.6 | 11.2 | Active | > 357.7
H-WRWRWR-NH2 [listing 1 of 2 here] |  |  |  |  |  |  |  |  |  |  |  | > 245.2
CC[C@H](C)[C@H](NC(=O)[C@H](CCCCN)NC(=O)[C@H](CCC(=O)O)NC(=O)[C@H](CCCCN)NC(=O)[C@H](CO)NC(=O)[C@H](CCCCN)NC(=O)[C@H](CCCNC(=N)N)NC(=O)[C@H](Cc1ccccc1)NC(=O)[C@H](Cc1ccccc1)NC(=O)[C@H](CC(=O)O)NC(=O)CNC(=O)[C@H](CC(C)C)NC(=O)[C@@H](N)CC(C)C)C(=O)NCC(=O)N[C@@H](CCCCN)C(=O)N[C@@H](CCC(=O)O)C(=O)N[C@@H](Cc1ccccc1)C(=O)N[C@@H](CCCCN)C(=O)N[C@@H](CCCNC(=N)N)C(=O)N[C@H](C(=O)N[C@H](C(=O)N[C@@H](CCC(N)=O)C(=O)N[C@@H](CCCNC(=N)N)C(=O)N[C@H](C(=O)N[C@@H](CCCCN)C(=O)N[C@@H](CC(=O)O)C(=O)N[C@@H](Cc1ccccc1)C(=O)N[C@@H](CC(C)C)C(=O)N[C@@H](CCCNC(=N)N)C(=O)N[C@@H](CC(N)=O)C(=O)N[C@@H](CC(C)C)C(=O)N[C@H](C(=O)N1CCC[C@H]1C(=O)N[C@@H](CCCNC(=N)N)C(=O)N[C@H](C(=O)N[C@@H](CCC(=O)O)C(=O)N[C@@H](CO)C(=O)O)[C@@H](C)O)C(C)C)[C@@H](C)CC)C(C)C)[C@@H](C)CC [CATHELICIDIN] | 7.1 (≈ 31.9 µg/mL) | 3.6 (≈ 16.2 µg/mL) | > 7.1 |  | Active | Active | > 7.1 | 14.2 (≈ 63.8 µg/mL) | > 7.1 | 7.1 (≈ 31.9 µg/mL) |  | 36.7
N=C(N)NCCC[C@H](NC(=O)[C@@H](N)Cc1c[n+](CCCC2CCCCC2)cn1CCCC1CCCCC1)C(N)=O | > 114 | 14.3 | 14.3 | Active |  |  | 28.6 | 14.3 | 14.3 | 57.2 | Active | > 457.6
NC(=O)[C@H](CCCN=C(N)N)NC(=O)[C@H](Cc1c[nH]c2ccccc12)NC(=O)[C@@H](N)CCCN=C(N)N (H-Arg-Trp-Arg-NH2) | > 124 | > 124 |  |  |  |  |  | > 124 |  | > 124 |  | > 495.8
N=C(N)NCCC[C@H](NC(=O)[C@@H](N)CCCNC(=N)N)C(=O)N[C@@H](Cc1c[n+](CCCC2CCCCC2)cn1CCCC1CCCCC1)C(N)=O | 5.6 | 5.6 | 5.6 | Active |  |  | 11.2 | 5.6 | 5.6 | 11.2 | Active | > 358
CC[C@H](C)[C@H](NC(=O)CN)C(=O)NCC(=O)N[C@@H](C)C(=O)N[C@H](C(=O)N[C@@H](CC(C)C)C(=O)N[C@@H](CCCCN)C(=O)N[C@H](C(=O)N[C@@H](CC(C)C)C(=O)N[C@H](C(=O)N[C@H](C(=O)NCC(=O)N[C@@H](CC(C)C)C(=O)N1CCC[C@H]1C(=O)N[C@@H](C)C(=O)N[C@@H](CC(C)C)C(=O)N[C@H](C(=O)N[C@@H](CO)C(=O)N[C@@H](Cc1c[nH]c2ccccc12)C(=O)N[C@H](C(=O)N[C@@H](CCCCN)C(=O)N[C@@H](CCCNC(=N)N)C(=O)N[C@@H](CCCCN)C(=O)N[C@@H](CCCNC(=N)N)C(=O)N[C@@H](CCC(N)=O)C(=O)N[C@@H](CCC(N)=O)C(N)=O)[C@@H](C)CC)[C@@H](C)CC)[C@@H](C)O)[C@@H](C)O)C(C)C)C(C)C |  |  |  | inactive |  |  |  |  |  |  | inactive | 
H-WRWRWR-NH2 [listing 2 of 2 here] | 3.8 | 7.7 |  |  |  |  |  | 7.7 |  | 15.3 |  | 
N=C(N)NCCC[C@H](NC(=O)[C@H](Cc1cncn1CCCC1CCCCC1)NC(=O)[C@@H](N)CCCNC(=N)N)C(N)=O | 108 (≈ 63.9 µg/mL) | 13.5 (≈ 7.98 µg/mL) | 54.1 (≈ 32 µg/mL) | inactive |  |  | > 54.1 | 13.5 (≈ 7.98 µg/mL) | 54.1 (≈ 32 µg/mL) | 108 (≈ 63.9 µg/mL) | inactive | > 432.9
NC(=O)[C@H](CCCN=C(N)N)NC(=O)[C@H](Cc1c[nH]c2ccccc12)NC(=O)[C@H](CCCN=C(N)N)NC(=O)[C@@H](N)Cc1c[nH]c2ccccc12 (H-WRWR-NH2) | 45.6 (≈ 32 µg/mL) | 45.6 (≈ 32 µg/mL) |  |  |  |  |  | 11.4 (≈ 8 µg/mL) |  | 45.6 (≈ 32 µg/mL) |  | 
N=C(N)NCCC[C@H](NC(=O)[C@H](Cc1c[nH]c2ccccc12)NC(=O)[C@H](CCCNC(=N)N)NC(=O)[C@@H](N)Cc1c[nH]c2ccccc12)C(N)=O (H-WRWR-NH2) |  |  |  |  |  |  |  |  |  |  |  | > 364.5
N=C(N)NCCC[C@H](NC(=O)[C@H](Cc1c[n+](CCCC2CCCCC2)cn1CCCC1CCCCC1)NC(=O)[C@@H](N)CCCNC(=N)N)C(N)=O | 5.6 | 5.6 | 5.2 | Active | Active | Active | 5.2 | 5.6 | 5.2 | 11.2 | Active | > 357.8
